Results gathered from unrelated publications.
Each line is one published result; the experiments were not run side by side.
Read-out: cell growth or viability

With `CCN(c1cc(-c2ccc(CN3CCOCC3)cc2)cc(C(=O)NCc2c(C)cc(C)[nH]c2=O)c1C)C1CCOCC1` the GI50 was 385 nM (HT-1376; ATP luminescence; 18 days).
With `COc1ccc(N)cc1-c1c[nH]c2ncc(-c3cncc(C(=O)N(C)C)c3)cc12` the GI50 was 175 nM (K562; MTT; 72 h).
For `C=C(F)C(=O)N1CCN(c2nc(OC[C@@H]3CCCN3C)nc3c2CCN(c2cccc4cccc(Cl)c24)C3)C[C@@H]1CC#N`, the IC50 was > 1000 nM (HCT-15; ATP luminescence; 3D culture).
With `O=C(NO)c1ccc(CNc2nc3cccc(-c4ccc5c(c4)OCO5)n3n2)cc1` the GI50 was 700 nM (HOP-92; SRB).
For `COc1cc2c3c(n(CCCn4ccnc4)c(=O)c2cc1OC)-c1nc2c(cc1C3=O)OCO2`, the IC50 was 580 nM (K562; MTS; 72 h).
`CC(C)C[C@@H]1NC(=O)[C@@H](N(C)C(=O)[C@@H](NC(=O)[C@@H]2C[C@@H](F)CN2C(=O)C2(C(F)(F)F)CC(F)(F)C2)C2CC2)CCCCNC(=O)C(C)(C)NC(=O)[C@H](Cc2cc(Cl)nn2-c2ccccc2)N(C)C1=O` has a GI50 of 4400 nM (NCI-H446; MTT; 5 days).
The GI50 of `C=CC(=O)c1cccnc1Nc1cccc(C(F)(F)F)c1` is reported as 15400 nM (HCT-15; SRB; 48 h).
`COc1cc2c3c(n(CCCNCCO)c(=O)c2cc1OC)-c1nc2c(cc1C3=O)OCO2` gave an IC50 of 196 nM (K562; MTS; 72 h).
For `C=CC(=O)NC1CCN(c2ncc3ncnc(Nc4ccc(Oc5ccc6c(c5)ncn6C)c(C)c4)c3n2)CC1`, the EC50 was 313 nM (COR-L88).
The GI50 of `CCCN1C(=O)[C@H](CC(C)C)NC(=O)[C@@H](N(C)C(=O)[C@H](CC2CCC2)NC(=O)[C@@H]2C[C@@H](F)CN2C(=O)[C@@](C)(O)C(F)(F)F)CCCCNC(=O)C2(CC2)NC(=O)[C@@H]1Cc1cc(Cl)ccc1Cl` is reported as 28 nM (NCI-H446; MTT; 5 days).
The GI50 of `C=CC(=O)c1cccnc1Nc1cc(C(F)(F)F)ccc1OCc1ccccc1` is reported as 19500 nM (HCT-15; SRB; 48 h).
`CN(C)C(=O)c1cncc(-c2cnc3[nH]cc(-c4ccccc4C(F)(F)F)c3c2)c1` gave a GI50 of 453 nM (K562; MTT; 72 h).
For `COc1cc2c3c(n(CCCN4CCOCC4)c(=O)c2cc1OC)-c1nc2c(cc1C3=O)OCO2`, the IC50 was 1010 nM (K562; MTS; 72 h).
With `COc1ccc(OCc2ccc([N+](=O)[O-])cc2)cc1-c1c[nH]c2ncc(-c3cncc(C(=O)N(C)C)c3)cc12` the GI50 was 697 nM (K562; MTT; 72 h).
The IC50 of `C=CC(=O)N1CCN(c2nc(=O)n(-c3c(C)ccnc3C(C)C)c3nc(-c4c(O)cccc4F)c(F)cc23)[C@@H](C)C1` is reported as 48.4 nM (NCI-H1373; ATP luminescence).
With `C=CS(=O)(=O)Nc1ccc(OC)c(-c2c[nH]c3ncc(-c4cncc(C(=O)N(C)C)c4)cc23)c1` the GI50 was > 1000 nM (K562; MTT; 72 h).
The IC50 of `Cc1sc2c(c1C)C(c1ccc(Cl)cc1)=N[C@@H](CC(=O)NCCCCCCCCNC(=O)COc1cccc3c1C(=O)N(C1CCC(=O)NC1=O)C3=O)c1nnc(C)n1-2` (some centres unmarked) is reported as 343 nM (K562; ATP luminescence).
